Assay results reported in ChEMBL document CHEMBL3792291, “Design, synthesis, biological evaluation and docking studies of novel 2-substituted-4-morpholino-7,8-dihydro-5H-thiopyrano[4,3-d]pyrimidine derivatives as dual PI3Kα/mTOR inhibitors” (Eur J Med Chem, 2016).

How the values were obtained:
A549 = assay: Cytotoxicity against human A549 cells assessed as reduction in cell viability after 72 hrs by MTT assay; format: functional, cell-based; conditions: A549, 72 h
[1] = Cytotoxicity against human PC3 cells assessed as reduction in cell viability after 72 hrs by MTT assay; format: functional, cell-based; conditions: PC-3, 72 h
Outline: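 Cells grown in MEM with 10% FBS. About 4×10³ cells per well, seeded and held 24 h at 37 °C in 5% CO₂. Compounds added at the indicated final concentrations for 72 h. MTT then given for 4 h at 37 °C and formazan dissolved in DMSO. Absorbance read at 492 nm with 630 nm as reference.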

MCF7 = assay: Cytotoxicity against human MCF7 cells assessed as reduction in cell viability after 72 hrs by MTT assay; format: functional, cell-based; conditions: MCF7, 72 h
[2] = target: Serine/threonine-protein kinase mTOR (Homo sapiens, UniProt P42345); assay: Inhibition of mTOR (unknown origin) using ULight-4E-BP1 peptide substrate incubated for 1 hr by TR-FRET assay
[3] = target: Phosphatidylinositol 4,5-bisphosphate 3-kinase catalytic subunit alpha isoform (Homo sapiens, UniProt P42336); assay: Inhibition of PI3Kalpha (unknown origin) using phosphatidylinositol as substrate incubated for 60 mins by Kinase-Glo luminescent kinase assay
[4] = target: Hepatocyte growth factor receptor (Homo sapiens, UniProt P08581)
Sequence of Hepatocyte growth factor receptor (P08581 whole entry): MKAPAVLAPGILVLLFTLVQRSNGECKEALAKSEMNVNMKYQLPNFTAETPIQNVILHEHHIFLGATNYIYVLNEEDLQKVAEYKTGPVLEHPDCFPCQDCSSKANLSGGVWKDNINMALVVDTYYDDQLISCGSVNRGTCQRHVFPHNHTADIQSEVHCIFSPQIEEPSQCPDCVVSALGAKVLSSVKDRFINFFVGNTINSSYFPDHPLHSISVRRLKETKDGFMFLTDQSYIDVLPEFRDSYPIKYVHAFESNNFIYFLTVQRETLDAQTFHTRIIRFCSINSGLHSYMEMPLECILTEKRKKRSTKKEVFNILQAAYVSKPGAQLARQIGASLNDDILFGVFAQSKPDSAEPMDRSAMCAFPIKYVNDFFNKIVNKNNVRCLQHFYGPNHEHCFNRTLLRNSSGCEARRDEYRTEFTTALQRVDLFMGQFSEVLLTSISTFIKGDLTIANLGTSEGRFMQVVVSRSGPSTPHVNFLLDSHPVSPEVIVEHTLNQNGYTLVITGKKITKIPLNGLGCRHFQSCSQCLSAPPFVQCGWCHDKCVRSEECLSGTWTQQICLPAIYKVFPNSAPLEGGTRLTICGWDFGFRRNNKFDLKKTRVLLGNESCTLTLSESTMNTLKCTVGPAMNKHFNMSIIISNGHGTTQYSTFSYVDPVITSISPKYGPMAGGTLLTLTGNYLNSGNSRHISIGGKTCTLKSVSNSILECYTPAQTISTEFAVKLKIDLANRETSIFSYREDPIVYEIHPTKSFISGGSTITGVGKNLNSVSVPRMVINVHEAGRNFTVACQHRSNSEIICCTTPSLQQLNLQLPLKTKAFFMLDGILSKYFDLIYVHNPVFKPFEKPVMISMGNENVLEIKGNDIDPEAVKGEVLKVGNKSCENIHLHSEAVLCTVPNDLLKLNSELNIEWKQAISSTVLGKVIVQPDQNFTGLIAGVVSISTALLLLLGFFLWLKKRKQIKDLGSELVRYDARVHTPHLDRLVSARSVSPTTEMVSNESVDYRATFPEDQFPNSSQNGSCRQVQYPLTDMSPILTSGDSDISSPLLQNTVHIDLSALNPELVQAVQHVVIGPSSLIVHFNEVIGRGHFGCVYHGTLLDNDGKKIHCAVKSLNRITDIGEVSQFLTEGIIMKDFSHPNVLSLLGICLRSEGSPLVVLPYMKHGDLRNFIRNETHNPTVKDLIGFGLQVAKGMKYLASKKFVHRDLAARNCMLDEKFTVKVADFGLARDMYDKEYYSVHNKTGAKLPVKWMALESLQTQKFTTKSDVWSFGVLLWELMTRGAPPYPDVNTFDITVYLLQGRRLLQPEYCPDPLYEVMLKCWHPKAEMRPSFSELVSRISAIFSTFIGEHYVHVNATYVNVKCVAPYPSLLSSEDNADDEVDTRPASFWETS

Sequence of Phosphatidylinositol 4,5-bisphosphate 3-kinase catalytic subunit alpha isoform (P42336 whole entry, canonical isoform): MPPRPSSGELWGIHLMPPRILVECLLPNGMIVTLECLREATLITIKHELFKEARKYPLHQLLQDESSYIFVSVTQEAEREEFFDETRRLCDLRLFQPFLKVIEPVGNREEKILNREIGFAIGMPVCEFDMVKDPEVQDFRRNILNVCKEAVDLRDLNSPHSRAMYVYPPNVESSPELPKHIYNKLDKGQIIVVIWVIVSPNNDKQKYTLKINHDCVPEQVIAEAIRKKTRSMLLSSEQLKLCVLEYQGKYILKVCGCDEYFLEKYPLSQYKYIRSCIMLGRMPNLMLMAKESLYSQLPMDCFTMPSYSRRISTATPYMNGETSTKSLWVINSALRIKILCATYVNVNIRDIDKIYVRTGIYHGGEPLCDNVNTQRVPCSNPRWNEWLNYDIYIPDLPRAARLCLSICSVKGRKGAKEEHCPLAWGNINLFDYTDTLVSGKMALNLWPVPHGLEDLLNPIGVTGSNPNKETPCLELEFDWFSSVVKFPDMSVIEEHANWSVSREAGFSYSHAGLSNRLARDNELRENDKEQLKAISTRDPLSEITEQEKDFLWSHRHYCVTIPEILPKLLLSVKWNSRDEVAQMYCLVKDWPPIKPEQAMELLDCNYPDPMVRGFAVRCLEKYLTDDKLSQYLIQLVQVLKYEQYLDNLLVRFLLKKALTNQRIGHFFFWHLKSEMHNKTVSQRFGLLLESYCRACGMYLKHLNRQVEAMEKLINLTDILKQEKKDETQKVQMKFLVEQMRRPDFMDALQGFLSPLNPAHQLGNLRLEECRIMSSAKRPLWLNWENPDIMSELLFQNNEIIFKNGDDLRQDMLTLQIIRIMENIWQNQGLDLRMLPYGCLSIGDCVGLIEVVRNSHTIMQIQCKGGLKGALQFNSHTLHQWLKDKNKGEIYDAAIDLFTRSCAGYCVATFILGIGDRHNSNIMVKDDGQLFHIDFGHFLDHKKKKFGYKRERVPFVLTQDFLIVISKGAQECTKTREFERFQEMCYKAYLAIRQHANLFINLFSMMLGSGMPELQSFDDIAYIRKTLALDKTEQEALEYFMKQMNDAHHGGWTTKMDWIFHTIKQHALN

Row | Structure (SMILES) | IC50 (A549) | IC50 [1] | IC50 (MCF7) | IC50 [2] | IC50 [3] | IC50 [4]
1 | O=C(Nc1ccc(Cl)c(C(F)(F)F)c1)N1CCN(c2nc3c(c(N4CCOCC4)n2)CSCC3)CC1 | 3.83 µM | 26.7 µM | 5.8 µM | 6.26 µM | > 10 µM | > 10 µM
2 | O=C(Nc1ccc(Cl)c(C(F)(F)F)c1)N1CCN(c2nc3c(c(N4CCOCC4)n2)CS(=O)(=O)CC3)CC1 | 6.13 µM | 28.7 µM | 5.94 µM | 9.43 µM | 4.23 µM | > 10 µM
3 | O=C(Nc1ccc(F)c(Cl)c1)Nc1ccc(-c2nc3c(c(N4CCOCC4)n2)CSCC3)cn1 | 6.07 µM | 20.5 µM | 11.5 µM | 0.86 µM | 0.69 µM | > 10 µM
4 | O=C(Nc1ccc(-c2nc3c(c(N4CCOCC4)n2)CSCC3)cc1)NS(=O)(=O)c1ccc(Cl)cc1 | > 50 µM | > 50 µM | > 50 µM | – | – | –
5 | Cc1ccc(S(=O)(=O)NC(=O)Nc2ccc(-c3nc4c(c(N5CCOCC5)n3)CS(=O)(=O)CC4)cn2)cc1 | 42.5 µM | > 50 µM | > 50 µM | – | – | –
6 | O=C(Nc1ccc(Br)cc1)N1CCN(c2nc3c(c(N4CCOCC4)n2)CS(=O)(=O)CC3)CC1 | 19 µM | > 50 µM | 45.6 µM | – | – | –
7 | O=C(Nc1ccccc1)N1CCN(c2nc3c(c(N4CCOCC4)n2)CS(=O)(=O)CC3)CC1 | > 50 µM | > 50 µM | > 50 µM | – | – | –
8 | O=C(Nc1ccc(-c2nc3c(c(N4CCOCC4)n2)CSCC3)cc1)NS(=O)(=O)c1ccc(F)cc1 | > 50 µM | > 50 µM | > 50 µM | – | – | –
9 | O=C(Nc1ccccc1)N1CCN(c2nc3c(c(N4CCOCC4)n2)CSCC3)CC1 | > 50 µM | > 50 µM | > 50 µM | – | – | –
10 | O=C(Nc1ccccc1)Nc1ccc(-c2nc3c(c(N4CCOCC4)n2)CSCC3)cn1 | 1.27 µM | > 50 µM | 46.6 µM | – | – | –
11 | O=C(Nc1ccc(-c2nc3c(c(N4CCOCC4)n2)CS(=O)(=O)CC3)cn1)NS(=O)(=O)c1ccc(Cl)cc1 | > 50 µM | > 50 µM | > 50 µM | – | – | –
12 | O=C(Nc1ccc(-c2nc3c(c(N4CCOCC4)n2)CS(=O)(=O)CC3)cc1)NS(=O)(=O)c1ccc(Cl)cc1 | > 50 µM | > 50 µM | > 50 µM | – | – | –
13 | O=C(Nc1ccc(-c2nc3c(c(N4CCOCC4)n2)CS(=O)(=O)CC3)cn1)NS(=O)(=O)c1ccc(F)cc1F | 22.7 µM | > 50 µM | 19.7 µM | – | – | –
14 | O=C(Nc1ccc(-c2nc3c(c(N4CCOCC4)n2)CSCC3)cn1)NS(=O)(=O)c1ccc(F)cc1 | 36.2 µM | > 50 µM | > 50 µM | – | – | –
15 | O=C(Nc1ccc(-c2nc3c(c(N4CCOCC4)n2)CSCC3)cn1)NS(=O)(=O)c1ccc(Cl)cc1 | > 50 µM | > 50 µM | > 50 µM | – | – | –
16 | O=C(Nc1ccc(F)c(Cl)c1)Nc1ccc(-c2nc3c(c(N4CCOCC4)n2)CS(=O)(=O)CC3)cn1 | 0.52 µM | 1.41 µM | 4.82 µM | 0.94 µM | 6.72 µM | > 10 µM
17 | O=C(Nc1ccc(Br)cc1)N1CCN(c2nc3c(c(N4CCOCC4)n2)CSCC3)CC1 | 39.9 µM | > 50 µM | 4.68 µM | – | – | –
18 | CS(=O)(=O)N1CCN(Cc2cc3nc(-c4cccc5[nH]ncc45)nc(N4CCOCC4)c3s2)CC1 [PICTILISIB] | 1.2 µM | 0.8 µM | – | – | – | –
19 | O=C(Nc1ccc(-c2nc3c(c(N4CCOCC4)n2)CSCC3)cn1)NS(=O)(=O)c1cccs1 | 46.9 µM | > 50 µM | > 50 µM | – | – | –
20 | O=C(Nc1ccc(Cl)c(C(F)(F)F)c1)Nc1ccc(-c2nc3c(c(N4CCOCC4)n2)CS(=O)(=O)CC3)cn1 | > 50 µM | 32.2 µM | 4.67 µM | – | – | –
21 | CNC(=O)c1cc(Oc2ccc(NC(=O)Nc3ccc(Cl)c(C(F)(F)F)c3)cc2)ccn1 [SORAFENIB] | – | 8.08 µM | – | – | – | –
22 | O=C(Nc1ccc(-c2nc3c(c(N4CCOCC4)n2)CS(=O)(=O)CC3)cc1)NS(=O)(=O)c1ccc(F)cc1 | > 50 µM | > 50 µM | > 50 µM | – | – | –
